In ChEMBL document CHEMBL1154956, “Stereospecific synthesis of oximes and oxime ethers of 3-azabicycles: A SAR study towards antimicrobial agents” (2010):
In brackets after ≈: the same amount, converted by molar mass.

Key:
Format in all cases: functional
Bacillus subtilis = assay: Antibacterial activity against Bacillus subtilis by NCCLS broth microdilution method
Staphylococcus aureus = assay: Antibacterial activity against Staphylococcus aureus by NCCLS broth microdilution method
Klebsiella pneumoniae = assay: Antibacterial activity against Klebsiella pneumoniae by NCCLS broth microdilution method
Pseudomonas aeruginosa = assay: Antibacterial activity against Pseudomonas aeruginosa by NCCLS broth microdilution method
Candida albicans = assay: Antifungal activity against Candida albicans by NCCLS broth microdilution method
Outline: (§1)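 MIC90 was taken as the lowest concentration that inhibited 90% of pathogen growth after incubation, reported in μg/mL. Broth dilution followed the NCCLS reference standards: M27-A for yeasts and the proposed standard for conidium-forming filamentous fungi. Fluconazole was the reference drug.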

Candida parapsilosis = assay: Antifungal activity against Candida parapsilosis by NCCLS broth microdilution method; outline: as §1
Aspergillus niger = assay: Antifungal activity against Aspergillus niger by NCCLS broth microdilution method; outline: as §1
Cryptococcus neoformans = assay: Antifungal activity against Cryptococcus neoformans by NCCLS broth microdilution method; outline: as §1
[1] = Bacillus subtilis, read-out: MIC90
[2] = Staphylococcus aureus, read-out: MIC90
[3] = Klebsiella pneumoniae, read-out: MIC90
[4] = Pseudomonas aeruginosa, read-out: MIC90
[5] = Candida albicans, read-out: MIC90
[6] = Lodderomyces parapsilosis, read-out: MIC90
[7] = Aspergillus niger, read-out: MIC90
[8] = Cryptococcus neoformans, read-out: MIC90

CO/N=C1\C2CCCC1(C)C(c1ccccc1F)NC2c1ccccc1F (configuration not stated)
MIC90 (Bacillus subtilis; [1]): 16 µg/mL (≈ 43.2 µM) | MIC90 (Staphylococcus aureus; [2]): 4 µg/mL (≈ 10.8 µM) | MIC90 (Klebsiella pneumoniae; [3]): 4 µg/mL (≈ 10.8 µM) | MIC90 (Pseudomonas aeruginosa; [4]): 8 µg/mL (≈ 21.6 µM) | MIC90 (Candida albicans; [5]): 4 µg/mL (≈ 10.8 µM) | MIC90 (Candida parapsilosis; [6]): 8 µg/mL (≈ 21.6 µM) | MIC90 (Aspergillus niger; [7]): 16 µg/mL (≈ 43.2 µM) | MIC90 (Cryptococcus neoformans; [8]): 8 µg/mL (≈ 21.6 µM)

CON=C1C2CC(C)CC1C(c1cccc(Cl)c1)NC2c1cccc(Cl)c1 (configuration not stated)
MIC90 (Bacillus subtilis; [1]): 64 µg/mL (≈ 159 µM) | MIC90 (Staphylococcus aureus; [2]): 32 µg/mL (≈ 79.3 µM) | MIC90 (Klebsiella pneumoniae; [3]): 32 µg/mL (≈ 79.3 µM) | MIC90 (Pseudomonas aeruginosa; [4]): 128 µg/mL (≈ 317 µM) | MIC90 (Candida albicans; [5]): 16 µg/mL (≈ 39.7 µM) | MIC90 (Candida parapsilosis; [6]): 8 µg/mL (≈ 19.8 µM) | MIC90 (Aspergillus niger; [7]): 32 µg/mL (≈ 79.3 µM) | MIC90 (Cryptococcus neoformans; [8]): 32 µg/mL (≈ 79.3 µM)

CON=C1C2CC(C)CC1C(c1cccc(F)c1)NC2c1cccc(F)c1 (stereo in doubt; 56a)
MIC90 (Bacillus subtilis; [1]): 16 µg/mL (≈ 43.2 µM) | MIC90 (Staphylococcus aureus; [2]): 16 µg/mL (≈ 43.2 µM) | MIC90 (Klebsiella pneumoniae; [3]): 64 µg/mL (≈ 173 µM) | MIC90 (Pseudomonas aeruginosa; [4]): 64 µg/mL (≈ 173 µM) | MIC90 (Candida albicans): 32 µg/mL (≈ 86.4 µM) | MIC90 (Candida parapsilosis; [6]): 32 µg/mL (≈ 86.4 µM) | MIC90 (Aspergillus niger): 64 µg/mL (≈ 173 µM) | MIC90 (Cryptococcus neoformans; [8]): 64 µg/mL (≈ 173 µM)

CO/N=C1\C2CCCC1(C)C(c1ccccc1)NC2c1ccccc1 (configuration not stated)
MIC90 (Bacillus subtilis; [1]): > 128 µg/mL | MIC90 (Staphylococcus aureus; [2]): 64 µg/mL (≈ 191 µM) | MIC90 (Klebsiella pneumoniae; [3]): 128 µg/mL (≈ 383 µM) | MIC90 (Pseudomonas aeruginosa; [4]): > 128 µg/mL | MIC90 (Candida albicans; [5]): 128 µg/mL (≈ 383 µM) | MIC90 (Candida parapsilosis; [6]): > 128 µg/mL | MIC90 (Aspergillus niger; [7]): > 128 µg/mL | MIC90 (Cryptococcus neoformans; [8]): > 128 µg/mL

CON=C1C2CC(C)CC1C(c1ccc(Cl)cc1)NC2c1ccc(Cl)cc1 (configuration not stated)
MIC90 (Bacillus subtilis; [1]): 16 µg/mL (≈ 39.7 µM) | MIC90 (Staphylococcus aureus; [2]): 16 µg/mL (≈ 39.7 µM) | MIC90 (Klebsiella pneumoniae; [3]): 8 µg/mL (≈ 19.8 µM) | MIC90 (Pseudomonas aeruginosa; [4]): 32 µg/mL (≈ 79.3 µM) | MIC90 (Candida albicans; [5]): 32 µg/mL (≈ 79.3 µM) | MIC90 (Candida parapsilosis; [6]): 16 µg/mL (≈ 39.7 µM) | MIC90 (Aspergillus niger; [7]): 64 µg/mL (≈ 159 µM) | MIC90 (Cryptococcus neoformans; [8]): 16 µg/mL (≈ 39.7 µM)

CC1CC2C(=NO)C(C1)C(c1ccccc1Cl)NC2c1ccccc1Cl (stereo in doubt; 52b)
MIC90 (Bacillus subtilis): 64 µg/mL (≈ 164 µM) | MIC90 (Staphylococcus aureus): 16 µg/mL (≈ 41.1 µM) | MIC90 (Klebsiella pneumoniae): 32 µg/mL (≈ 82.2 µM) | MIC90 (Pseudomonas aeruginosa): >128 µg/mL | MIC90 (Candida albicans): 4 µg/mL (≈ 10.3 µM) | MIC90 (Candida parapsilosis): 16 µg/mL (≈ 41.1 µM) | MIC90 (Aspergillus niger): 32 µg/mL (≈ 82.2 µM) | MIC90 (Cryptococcus neoformans): 64 µg/mL (≈ 164 µM)

CC1CC2C(=NO)C(C1)C(c1ccccc1F)NC2c1ccccc1F (stereo in doubt; 49a)
MIC90 (Bacillus subtilis; [1]): 16 µg/mL (≈ 44.9 µM) | MIC90 (Staphylococcus aureus): 8 µg/mL (≈ 22.4 µM) | MIC90 (Klebsiella pneumoniae): 16 µg/mL (≈ 44.9 µM) | MIC90 (Pseudomonas aeruginosa): 32 µg/mL (≈ 89.8 µM) | MIC90 (Candida albicans): 64 µg/mL (≈ 180 µM) | MIC90 (Candida parapsilosis): 128 µg/mL (≈ 359 µM) | MIC90 (Aspergillus niger): 64 µg/mL (≈ 180 µM) | MIC90 (Cryptococcus neoformans): 64 µg/mL (≈ 180 µM)

CO/N=C1\C2CCCC1(C)C(c1ccc(Br)cc1)NC2c1ccc(Br)cc1 (configuration not stated)
MIC90 (Bacillus subtilis; [1]): 64 µg/mL (≈ 130 µM) | MIC90 (Staphylococcus aureus; [2]): 32 µg/mL (≈ 65 µM) | MIC90 (Klebsiella pneumoniae; [3]): 32 µg/mL (≈ 65 µM) | MIC90 (Pseudomonas aeruginosa; [4]): > 128 µg/mL | MIC90 (Candida albicans; [5]): 64 µg/mL (≈ 130 µM) | MIC90 (Candida parapsilosis; [6]): 128 µg/mL (≈ 260 µM) | MIC90 (Aspergillus niger; [7]): 32 µg/mL (≈ 65 µM) | MIC90 (Cryptococcus neoformans; [8]): 64 µg/mL (≈ 130 µM)

CON=C1C2CC(C)CC1C(c1ccc(F)cc1)NC2c1ccc(F)cc1 (configuration not stated)
MIC90 (Bacillus subtilis; [1]): 16 µg/mL (≈ 43.2 µM) | MIC90 (Staphylococcus aureus; [2]): 4 µg/mL (≈ 10.8 µM) | MIC90 (Klebsiella pneumoniae; [3]): 8 µg/mL (≈ 21.6 µM) | MIC90 (Pseudomonas aeruginosa; [4]): 16 µg/mL (≈ 43.2 µM) | MIC90 (Candida albicans; [5]): 16 µg/mL (≈ 43.2 µM) | MIC90 (Candida parapsilosis; [6]): 64 µg/mL (≈ 173 µM) | MIC90 (Aspergillus niger; [7]): 16 µg/mL (≈ 43.2 µM) | MIC90 (Cryptococcus neoformans; [8]): 8 µg/mL (≈ 21.6 µM)

CO/N=C1\C2CCCC1(C)C(c1ccc(OC)cc1)NC2c1ccc(OC)cc1 (configuration not stated)
MIC90 (Bacillus subtilis; [1]): 64 µg/mL (≈ 162 µM) | MIC90 (Staphylococcus aureus; [2]): 16 µg/mL (≈ 40.6 µM) | MIC90 (Klebsiella pneumoniae; [3]): 64 µg/mL (≈ 162 µM) | MIC90 (Pseudomonas aeruginosa; [4]): 128 µg/mL (≈ 324 µM) | MIC90 (Candida albicans; [5]): 64 µg/mL (≈ 162 µM) | MIC90 (Candida parapsilosis; [6]): 128 µg/mL (≈ 324 µM) | MIC90 (Aspergillus niger; [7]): 128 µg/mL (≈ 324 µM) | MIC90 (Cryptococcus neoformans; [8]): > 128 µg/mL

CON=C1C2CC(C)CC1C(c1ccccc1Cl)NC2c1ccccc1Cl (stereo in doubt; 58b)
MIC90 (Bacillus subtilis): 32 µg/mL (≈ 79.3 µM) | MIC90 (Staphylococcus aureus): 8 µg/mL (≈ 19.8 µM) | MIC90 (Klebsiella pneumoniae): 16 µg/mL (≈ 39.7 µM) | MIC90 (Pseudomonas aeruginosa): 16 µg/mL (≈ 39.7 µM) | MIC90 (Candida albicans): 4 µg/mL (≈ 9.92 µM) | MIC90 (Candida parapsilosis): 4 µg/mL (≈ 9.92 µM) | MIC90 (Aspergillus niger): 2 µg/mL (≈ 4.96 µM) | MIC90 (Cryptococcus neoformans): 2 µg/mL (≈ 4.96 µM)

CC1CC2C(=NO)C(C1)C(c1cccc(F)c1)NC2c1cccc(F)c1 (stereo in doubt; 50a)
MIC90 (Bacillus subtilis; [1]): 128 µg/mL (≈ 359 µM) | MIC90 (Staphylococcus aureus; [2]): 32 µg/mL (≈ 89.8 µM) | MIC90 (Klebsiella pneumoniae; [3]): 32 µg/mL (≈ 89.8 µM) | MIC90 (Pseudomonas aeruginosa; [4]): 64 µg/mL (≈ 180 µM) | MIC90 (Candida albicans; [5]): 128 µg/mL (≈ 359 µM) | MIC90 (Candida parapsilosis; [6]): 64 µg/mL (≈ 180 µM) | MIC90 (Aspergillus niger; [7]): 64 µg/mL (≈ 180 µM) | MIC90 (Cryptococcus neoformans; [8]): > 128 µg/mL

COc1ccccc1C1NC(c2ccccc2OC)C2(C)CCCC1/C2=N\O (configuration not stated)
MIC90 (Bacillus subtilis; [1]): 64 µg/mL (≈ 168 µM) | MIC90 (Staphylococcus aureus; [2]): 64 µg/mL (≈ 168 µM) | MIC90 (Klebsiella pneumoniae; [3]): 128 µg/mL (≈ 336 µM) | MIC90 (Pseudomonas aeruginosa; [4]): 128 µg/mL (≈ 336 µM) | MIC90 (Candida albicans; [5]): > 128 µg/mL | MIC90 (Candida parapsilosis; [6]): 128 µg/mL (≈ 336 µM) | MIC90 (Aspergillus niger; [7]): 128 µg/mL (≈ 336 µM) | MIC90 (Cryptococcus neoformans; [8]): 64 µg/mL (≈ 168 µM)

CON=C1C2CC(C)CC1C(c1cccc(F)c1)NC2c1cccc(F)c1 (stereo in doubt; 56b)
MIC90 (Bacillus subtilis): 32 µg/mL (≈ 86.4 µM) | MIC90 (Staphylococcus aureus): 32 µg/mL (≈ 86.4 µM) | MIC90 (Klebsiella pneumoniae): 64 µg/mL (≈ 173 µM) | MIC90 (Pseudomonas aeruginosa): 64 µg/mL (≈ 173 µM) | MIC90 (Candida albicans): 8 µg/mL (≈ 21.6 µM) | MIC90 (Candida parapsilosis): 16 µg/mL (≈ 43.2 µM) | MIC90 (Aspergillus niger): 16 µg/mL (≈ 43.2 µM) | MIC90 (Cryptococcus neoformans): 32 µg/mL (≈ 86.4 µM)
